Test results: ChEMBL document CHEMBL1151428, “Capability of 11 antipneumococcal antibiotics to select for resistance by multistep and single-step methodologies” (2007)
Converted amounts (≈) assume the structure as drawn.

How the values were obtained:
Format in all cases: functional
Streptococcus pneumoniae [1] = experiment: Antimicrobial activity against drug-resistant Streptococcus pneumoniae isolate 24 after 50 passages with moxifloxacin measured after 10 antibiotic-free subculture by multi-step resistance selection technique
Outline: (§1)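 Mutants selected by daily broth passage in subinhibitory drug in cation-adjusted Mueller-Hinton broth with 5% lysed horse blood. Stability was tested by 10 daily passages on blood agar without antibiotic, then macrodilution MIC.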

Streptococcus pneumoniae [2] = experiment: Antimicrobial activity against drug-resistant Streptococcus pneumoniae isolate 24 after 14 passages with Telithromycin measured after 10 antibiotic-free subculture by multi-step resistance selection technique; outline: as §1
Streptococcus pneumoniae [3] = experiment: Antimicrobial activity against drug-resistant Streptococcus pneumoniae isolate 24 by NCCLS M7-A7 method
Streptococcus pneumoniae [4] = experiment: Antimicrobial activity against drug-resistant Streptococcus pneumoniae isolate 1635 after 14 passages with azithromycin measured after 10 antibiotic-free subculture by multi-step resistance selection technique; outline: as §1
Streptococcus pneumoniae [5] = experiment: Antimicrobial activity against drug-resistant Streptococcus pneumoniae isolate 1635 after 50 passages by multi-step resistance selection technique
Outline: (§2)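 Daily serial passage in subinhibitory drug levels in 1 ml cation-adjusted Mueller-Hinton broth with 5% lysed horse blood; fresh broth for tigecycline. Each day, 10 μl were taken from the tube one to two dilutions below the MIC whose turbidity matched the growth control, and used to set the next MIC. MIC by macrodilution.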

Streptococcus pneumoniae [6] = experiment: Antimicrobial activity against drug-resistant Streptococcus pneumoniae isolate 3243 after 20 passages with moxifloxacin measured after 10 antibiotic-free subculture by multi-step resistance selection technique; outline: as §1
Streptococcus pneumoniae [7] = experiment: Antimicrobial activity against drug-resistant Streptococcus pneumoniae isolate 3243 after 41 passages with clarithromycin measured after 10 antibiotic-free subculture by multi-step resistance selection technique
Streptococcus pneumoniae [8] = experiment: Antimicrobial activity against drug-resistant Streptococcus pneumoniae isolate 3243 after 29 passages with Telithromycin measured after 10 antibiotic-free subculture by multi-step resistance selection technique; outline: as §1
Streptococcus pneumoniae [9] = experiment: Antimicrobial activity against drug-resistant Streptococcus pneumoniae isolate 3243 after 50 passages by multi-step resistance selection technique
Outline: as §2, with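 “MIC. […]” for “MIC.”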

Streptococcus pneumoniae [10] = experiment: Antimicrobial activity against drug-resistant Streptococcus pneumoniae isolate 3243 by NCCLS M7-A7 method
Streptococcus pneumoniae [11] = experiment: Antimicrobial activity against drug-resistant Streptococcus pneumoniae isolate 3676 after 50 passages with moxifloxacin measured after 10 antibiotic-free subculture by multi-step resistance selection technique
Streptococcus pneumoniae [12] = experiment: Antimicrobial activity against drug-resistant Streptococcus pneumoniae isolate 3274 after 48 passages with Telithromycin measured after 10 antibiotic-free subculture by multi-step resistance selection technique; outline: as §1
Streptococcus pneumoniae [13] = experiment: Antimicrobial activity against drug-resistant Streptococcus pneumoniae isolate 3274 after 50 passages by multi-step resistance selection technique; outline: as §2
Streptococcus pneumoniae [14] = experiment: Antimicrobial activity against drug-resistant Streptococcus pneumoniae isolate 3274 by NCCLS M7-A7 method
Streptococcus pneumoniae [15] = experiment: Antimicrobial activity against drug-resistant Streptococcus pneumoniae isolate 2527 by NCCLS M7-A7 method
Streptococcus pneumoniae [16] = experiment: Antimicrobial activity against drug-resistant Streptococcus pneumoniae isolate 1077 after 49 passages with clindamycin measured after 10 antibiotic-free subculture by multi-step resistance selection technique
Streptococcus pneumoniae [17] = experiment: Antimicrobial activity against drug-resistant Streptococcus pneumoniae isolate 1077 after 29 passages with azithromycin measured after 10 antibiotic-free subculture by multi-step resistance selection technique; outline: as §1
Streptococcus pneumoniae [18] = experiment: Antimicrobial activity against drug-resistant Streptococcus pneumoniae isolate 1077 after 15 passages with Telithromycin measured after 10 antibiotic-free subculture by multi-step resistance selection technique; outline: as §1
Streptococcus pneumoniae [19] = experiment: Antimicrobial activity against drug-resistant Streptococcus pneumoniae isolate 1077 by NCCLS M7-A7 method
Streptococcus pneumoniae [20] = experiment: Antimicrobial activity against drug-resistant Streptococcus pneumoniae isolate 1076 after 14 passages with Telithromycin measured after 10 antibiotic-free subculture by multi-step resistance selection technique; outline: as §1
Streptococcus pneumoniae [21] = experiment: Antimicrobial activity against drug-resistant Streptococcus pneumoniae isolate 1076 by NCCLS M7-A7 method
Streptococcus pneumoniae [22] = experiment: Antimicrobial activity against drug-resistant Streptococcus pneumoniae isolate 1076 after 50 passages by multi-step resistance selection technique
Outline: as §2, with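 “MIC. […]” for “MIC.”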

Streptococcus pneumoniae [23] = experiment: Antimicrobial activity against drug-resistant Streptococcus pneumoniae isolate 3009 after 18 passages with levofloxacin measured after 10 antibiotic-free subculture by multi-step resistance selection technique; outline: as §1
Streptococcus pneumoniae [24] = experiment: Antimicrobial activity against drug-resistant Streptococcus pneumoniae isolate 3009 after 21 passages with gemifloxacin measured after 10 antibiotic-free subculture by multi-step resistance selection technique; outline: as §1
Streptococcus pneumoniae [25] = experiment: Antimicrobial activity against drug-resistant Streptococcus pneumoniae isolate 3009 after 25 passages with clarithromycin measured after 10 antibiotic-free subculture by multi-step resistance selection technique
Streptococcus pneumoniae [26] = experiment: Antimicrobial activity against drug-resistant Streptococcus pneumoniae isolate 1635 after 14 passages with clindamycin measured after 10 antibiotic-free subculture by multi-step resistance selection technique
Streptococcus pneumoniae [27] = experiment: Antimicrobial activity against drug-resistant Streptococcus pneumoniae isolate 37 after 50 passages by multi-step resistance selection technique
Outline: (§3)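 Daily serial passage in broth at subinhibitory drug levels: 1 ml cation-adjusted Mueller-Hinton broth with 5% lysed horse blood; fresh broth for tigecycline. Each day 10 μl inoculum taken from the tube one to two dilutions below MIC matching growth-control turbidity, used to set next MIC.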

Streptococcus pneumoniae [28] = experiment: Antimicrobial activity against drug-resistant Streptococcus pneumoniae isolate 37 after 14 passages with Telithromycin measured after 10 antibiotic-free subculture by multi-step resistance selection technique
Streptococcus pneumoniae [29] = experiment: Antimicrobial activity against drug-resistant Streptococcus pneumoniae isolate 3413 by NCCLS M7-A7 method
Streptococcus pneumoniae [30] = experiment: Antimicrobial activity against drug-resistant Streptococcus pneumoniae isolate 3413 after 50 passages by multi-step resistance selection technique; outline: as §2
Streptococcus pneumoniae [31] = experiment: Antimicrobial activity against drug-resistant Streptococcus pneumoniae isolate 3413 after 30 passages with Telithromycin measured after 10 antibiotic-free subculture by multi-step resistance selection technique; outline: as §1
Streptococcus pneumoniae [32] = experiment: Antimicrobial activity against drug-resistant Streptococcus pneumoniae isolate 3676 after 44 passages with clarithromycin measured after 10 antibiotic-free subculture by multi-step resistance selection technique
Streptococcus pneumoniae [33] = experiment: Antimicrobial activity against drug-resistant Streptococcus pneumoniae isolate 3676 after 14 passages with Telithromycin measured after 10 antibiotic-free subculture by multi-step resistance selection technique
Streptococcus pneumoniae [34] = experiment: Antimicrobial activity against drug-resistant Streptococcus pneumoniae isolate 3676 after 50 passages by multi-step resistance selection technique
Outline: as §3, with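 “MIC. Continued until ≥8-fold MIC rise, minimum 14, maximum 50 passages; MIC read by macrodilution.” for “MIC.”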

Streptococcus pneumoniae [35] = experiment: Antimicrobial activity against drug-resistant Streptococcus pneumoniae isolate 3676 by NCCLS M7-A7 method
Streptococcus pneumoniae [36] = experiment: Antimicrobial activity against drug-resistant Streptococcus pneumoniae isolate 3665 after 14 passages with Telithromycin measured after 10 antibiotic-free subculture by multi-step resistance selection technique

Question: How did the MIC (Streptococcus pneumoniae [1]) turn out when `CO/N=C1\CN(c2nc3c(cc2F)c(=O)c(C(=O)O)cn3C2CC2)CC1CN` (stereo unspecified) [GEMIFLOXACIN] was run?
Answer: The MIC was 0.5 µg/mL (≈ 1.28 µM).

Question: What about the MIC (Streptococcus pneumoniae [2]) of the same compound?
Answer: The MIC was 0.016 µg/mL (≈ 0.0411 µM).

Question: What about the MIC (Streptococcus pneumoniae [3]) of the same compound?
Answer: The MIC was 0.016 µg/mL (≈ 0.0411 µM).

Question: What about the MIC (Streptococcus pneumoniae [4]) of the same compound?
Answer: The MIC was 0.03 µg/mL (≈ 0.077 µM).

Question: What about the MIC (Streptococcus pneumoniae [5]) of the same compound?
Answer: Its MIC is 0.06 µg/mL (≈ 0.154 µM).

Question: And the MIC (Streptococcus pneumoniae [6])?
Answer: The MIC was 0.06 µg/mL (≈ 0.154 µM).

Question: What about the MIC (Streptococcus pneumoniae [7]) of the same compound?
Answer: The MIC was 0.03 µg/mL (≈ 0.077 µM).

Question: What about the MIC (Streptococcus pneumoniae [8]) of the same compound?
Answer: The MIC was 0.03 µg/mL (≈ 0.077 µM).

Question: And the MIC (Streptococcus pneumoniae [9])?
Answer: Its MIC is 0.06 µg/mL (≈ 0.154 µM).

Question: And the MIC (Streptococcus pneumoniae [10])?
Answer: The MIC was 0.016 µg/mL (≈ 0.0411 µM).

Question: What about the MIC (Streptococcus pneumoniae [11]) of the same compound?
Answer: The MIC was 1 µg/mL (≈ 2.57 µM).

Question: And the MIC (Streptococcus pneumoniae [12])?
Answer: The MIC was 0.03 µg/mL (≈ 0.077 µM).

Question: And the MIC (Streptococcus pneumoniae [13])?
Answer: The MIC was 0.06 µg/mL (≈ 0.154 µM).

Question: And the MIC (Streptococcus pneumoniae [14])?
Answer: Its MIC is 0.016 µg/mL (≈ 0.0411 µM).

Question: And the MIC (Streptococcus pneumoniae [15])?
Answer: The MIC was 0.25 µg/mL (≈ 0.642 µM).

Question: And the MIC (Streptococcus pneumoniae [16])?
Answer: Its MIC is 0.25 µg/mL (≈ 0.642 µM).

Question: And the MIC (Streptococcus pneumoniae [17])?
Answer: Its MIC is 0.25 µg/mL (≈ 0.642 µM).

Question: And the MIC (Streptococcus pneumoniae [18])?
Answer: Its MIC is 0.25 µg/mL (≈ 0.642 µM).

Question: And the MIC (Streptococcus pneumoniae [19])?
Answer: Its MIC is 0.25 µg/mL (≈ 0.642 µM).

Question: And the MIC (Streptococcus pneumoniae [20])?
Answer: Its MIC is 0.25 µg/mL (≈ 0.642 µM).

Question: And the MIC (Streptococcus pneumoniae [21])?
Answer: Its MIC is 0.25 µg/mL (≈ 0.642 µM).

Question: What about the MIC (Streptococcus pneumoniae [22]) of the same compound?
Answer: The MIC was 0.5 µg/mL (≈ 1.28 µM).

Question: And the MIC (Streptococcus pneumoniae [23])?
Answer: Its MIC is 1 µg/mL (≈ 2.57 µM).

Question: What about the MIC (Streptococcus pneumoniae [24]) of the same compound?
Answer: The MIC was 2 µg/mL (≈ 5.14 µM).

Question: And the MIC (Streptococcus pneumoniae [25])?
Answer: Its MIC is 0.03 µg/mL (≈ 0.077 µM).

Question: What about the MIC (Streptococcus pneumoniae [26]) of the same compound?
Answer: Its MIC is 0.03 µg/mL (≈ 0.077 µM).

Question: What about the MIC (Streptococcus pneumoniae [27]) of the same compound?
Answer: Its MIC is 0.016 µg/mL (≈ 0.0411 µM).

Question: What about the MIC (Streptococcus pneumoniae [28]) of the same compound?
Answer: Its MIC is 0.03 µg/mL (≈ 0.077 µM).

Question: And the MIC (Streptococcus pneumoniae [29])?
Answer: The MIC was 0.016 µg/mL (≈ 0.0411 µM).

Question: What about the MIC (Streptococcus pneumoniae [30]) of the same compound?
Answer: The MIC was 0.016 µg/mL (≈ 0.0411 µM).

Question: And the MIC (Streptococcus pneumoniae [31])?
Answer: Its MIC is 0.03 µg/mL (≈ 0.077 µM).

Question: And the MIC (Streptococcus pneumoniae [32])?
Answer: The MIC was 0.03 µg/mL (≈ 0.077 µM).

Question: What about the MIC (Streptococcus pneumoniae [33]) of the same compound?
Answer: Its MIC is 0.06 µg/mL (≈ 0.154 µM).

Question: And the MIC (Streptococcus pneumoniae [34])?
Answer: The MIC was 0.03 µg/mL (≈ 0.077 µM).

Question: And the MIC (Streptococcus pneumoniae [35])?
Answer: The MIC was 0.016 µg/mL (≈ 0.0411 µM).

Question: What about the MIC (Streptococcus pneumoniae [36]) of the same compound?
Answer: The MIC was 0.03 µg/mL (≈ 0.077 µM).
